# From ChEMBL document CHEMBL5038587, “Synthesis of Methoxy-, Methylenedioxy-, Hydroxy-, and Halo-Substituted Benzophenanthridinone Derivatives as DNA Topoisomerase IB (TOP1) and Tyrosyl-DNA Phosphodiesterase 1 (TDP1) Inhibitors and Their Biological Activity for Drug-Resistant Cancer” (J Med Chem, 2021)
# Active and inactive are the calls of the source. The rule behind the calls is not given here.
# Key:
# [1] = tested on: MCF7; assay: Induction of DNA damage in human MCF7/TDP1 cells assessed as decrease in TPT-induced gammaH2AX foci at 2 uM measured after 6 hrs by DAPI staining based immunofluorescence assay; format: functional; set-up: scale not given: the % may be the effect or the level left
# Outline: (§1)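 Fixed in 4% paraformaldehyde, permeabilized with 0.5% Triton X-100, blocked in 5% goat serum. Stained with γH2AX antibody overnight at 4 °C, then Alexa 488 secondary plus DAPI 2 µg/mL. Foci counted by confocal microscopy, at least three independent repeats.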
# [2] = target: T1, Tyrosyl-DNA phosphodiesterase 1 (Homo sapiens, UniProt Q9NUW8); assay: Induction of TDP1-DNA complex formation in human […] cells at 10 to 100 uM in presence of TPT by ICE assay; format: cell-based; details: dose 10-100 µM
# T1 sequence (Q9NUW8 whole entry): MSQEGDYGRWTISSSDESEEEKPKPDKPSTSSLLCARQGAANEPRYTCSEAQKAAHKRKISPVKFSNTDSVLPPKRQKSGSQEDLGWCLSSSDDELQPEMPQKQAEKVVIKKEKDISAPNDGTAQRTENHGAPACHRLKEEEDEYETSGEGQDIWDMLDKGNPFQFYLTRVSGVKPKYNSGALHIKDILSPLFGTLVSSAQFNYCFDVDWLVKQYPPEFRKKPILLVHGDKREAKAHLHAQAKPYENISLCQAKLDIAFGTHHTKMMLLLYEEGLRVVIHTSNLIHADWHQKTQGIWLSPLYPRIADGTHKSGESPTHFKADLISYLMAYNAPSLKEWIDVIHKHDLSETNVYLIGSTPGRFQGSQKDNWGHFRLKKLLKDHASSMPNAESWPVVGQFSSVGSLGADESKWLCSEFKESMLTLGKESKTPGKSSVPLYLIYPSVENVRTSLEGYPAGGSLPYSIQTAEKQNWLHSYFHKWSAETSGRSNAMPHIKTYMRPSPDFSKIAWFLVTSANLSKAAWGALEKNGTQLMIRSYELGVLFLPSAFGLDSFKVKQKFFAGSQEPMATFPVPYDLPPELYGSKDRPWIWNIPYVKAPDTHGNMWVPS
# Outline: (§2)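 Genomic DNA isolated with DNAzol and ethanol precipitation, then 2 µg slot-blotted onto nitrocellulose in 25 mM NaH2PO4 pH 6.5. Probed with rabbit anti-TDP1 (1:1000) overnight at 4 °C, then HRP secondary, with chemiluminescent read-out.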
# [3] = target: T1, Tyrosyl-DNA phosphodiesterase 1; assay: Induction of TDP1-DNA complex formation in human MCF7/TDP1 cells at 10 uM by ICE assay; format: cell-based; outline: as §2
# [4] = target: T1, Tyrosyl-DNA phosphodiesterase 1; assay: Induction of TDP1-DNA complex formation in human MCF7 cells at 10 to 100 uM in presence of TPT by ICE assay; format: cell-based; details: dose 10-100 µM; outline: as §2
# [5] = target: T1, Tyrosyl-DNA phosphodiesterase 1; assay: Induction of TDP1-DNA complex formation in human MCF7 cells at 10 uM by ICE assay; format: cell-based; outline: as §2
# [6] = tested on: DU-145; assay: Cytotoxicity against human DU145 cells assessed as cell growth inhibition after 72 hrs by MTT assay; format: functional
# Outline: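 Compounds predissolved in DMSO, tested in a five-dose series from 0.01 to 100 µM for 72 h, then read by MTT. Percent viability inhibition is taken against control, and GI50 is fitted by nonlinear regression.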
# [7] = tested on: MCF7; assay: Cytotoxicity against human MCF-7/TDP1 cells assessed as cell growth inhibition after 72 hrs by MTT assay; format: functional
# Outline: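 MCF-7/TDP1 is a TDP1-overexpressing line made by transfecting parental MCF-7, grown in RPMI 1640 or DMEM with 10% FBS at 37 °C, 5% CO2. DMSO-dissolved compounds tested at five doses from 0.01 to 100 µM, read by MTT. GI50 (mean ± SD, at least three repeats) fitted by nonlinear regression against control.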
# [8] = tested on: MCF7; assay: Induction of DNA damage in human MCF7/TDP1 cells assessed as increase in gammaH2AX foci at 1 uM measured after 6 hrs by DAPI staining based immunofluorescence assay; format: functional; outline: as §1
# [9] = tested on: MCF7; assay: Induction of DNA damage in human MCF7 cells assessed as decrease in TPT-induced gammaH2AX foci at 1 uM measured after 6 hrs by DAPI staining based immunofluorescence assay; format: functional; set-up: scale not given: the % may be the effect or the level left; outline: as §1
# [10] = tested on: MCF7; assay: Induction of DNA damage in human MCF7 cells assessed as decrease in TPT-induced gammaH2AX foci at 2 uM measured after 6 hrs by DAPI staining based immunofluorescence assay; format: functional; set-up: scale not given: the % may be the effect or the level left; outline: as §1
# [11] = tested on: MCF7; assay: Induction of DNA damage in human MCF7/TDP1 cells assessed as decrease in TPT-induced gammaH2AX foci at 1 uM measured after 6 hrs by DAPI staining based immunofluorescence assay; format: functional; set-up: scale not given: the % may be the effect or the level left; outline: as §1
# [12] = tested on: MCF7; assay: Induction of apoptosis in human MCF7 cells assessed as necrotic cells at 1 uM measured after 24 hrs by Annexin V-FITC/propidium iodide staining based flow cytometry (Rvb=0.83%); format: functional
# Outline: (§3)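 MCF-7 cells (2×10^5 per dish) exposed to compound at 1, 2 or 4 µM for 24 h. Cells resuspended in binding buffer and stained with Annexin V-FITC plus propidium iodide for 15 min at 25 °C in the dark. Viable, early apoptotic, late apoptotic and necrotic fractions quantified by flow cytometry.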
# [13] = tested on: MCF7; assay: Induction of apoptosis in human MCF7 cells assessed as late apoptotic cells at 1 uM measured after 24 hrs by Annexin V-FITC/propidium iodide staining based flow cytometry (Rvb=0%); format: functional; outline: as §3
# [14] = tested on: MCF7; assay: Induction of apoptosis in human MCF7 cells assessed as viable cells at 1 uM measured after 24 hrs by Annexin V-FITC/propidium iodide staining based flow cytometry (Rvb=99.05%); format: functional; details: read-out: Activity; outline: as §3
# [15] = tested on: MCF7; assay: Induction of apoptosis in human MCF7 cells assessed as early apoptotic cells at 1 uM measured after 24 hrs by Annexin V-FITC/propidium iodide staining based flow cytometry (Rvb=0.12%); format: functional; outline: as §3
# [16] = tested on: MCF7; assay: Induction of apoptosis in human MCF7 cells assessed as necrotic cells at 2 uM measured after 24 hrs by Annexin V-FITC/propidium iodide staining based flow cytometry; format: functional; outline: as §3
# [17] = tested on: MCF7; assay: Induction of apoptosis in human MCF7 cells assessed as late apoptotic cells at 2 uM measured after 24 hrs by Annexin V-FITC/propidium iodide staining based flow cytometry (Rvb=0%); format: functional; outline: as §3
# [18] = tested on: MCF7; assay: Induction of apoptosis in human MCF7 cells assessed as viable cells at 2 uM measured after 24 hrs by Annexin V-FITC/propidium iodide staining based flow cytometry (Rvb=99.05%); format: functional; details: read-out: Activity; outline: as §3
# [19] = tested on: MCF7; assay: Induction of apoptosis in human MCF7 cells assessed as early apoptotic cells at 2 uM measured after 24 hrs by Annexin V-FITC/propidium iodide staining based flow cytometry (Rvb=0.12%); format: functional; outline: as §3
# [20] = tested on: MCF7; assay: Induction of apoptosis in human MCF7 cells assessed as necrotic cells at 4 uM measured after 24 hrs by Annexin V-FITC/propidium iodide staining based flow cytometry (Rvb=0.83%); format: functional; outline: as §3
# [21] = tested on: MCF7; assay: Induction of apoptosis in human MCF7 cells assessed as late apoptotic cells at 4 uM measured after 24 hrs by Annexin V-FITC/propidium iodide staining based flow cytometry (Rvb=0%); format: functional; outline: as §3
# [22] = tested on: MCF7; assay: Induction of apoptosis in human MCF7 cells assessed as viable cells at 4 uM measured after 24 hrs by Annexin V-FITC/propidium iodide staining based flow cytometry (Rvb=99.05%); format: functional; details: read-out: Activity; outline: as §3
# [23] = tested on: MCF7; assay: Induction of apoptosis in human MCF7 cells assessed as early apoptotic cells at 4 uM measured after 24 hrs by Annexin V-FITC/propidium iodide staining based flow cytometry(Rvb=0.12%); format: functional; outline: as §3
# [24] = tested on: MCF7; assay: Synergistic cytotoxicity against human MCF7 cells assessed as combination index measured after 96 hrs in presence of TPT by MTT assay; format: functional
# [25] = tested on: MCF7; assay: Synergistic cytotoxicity against human MCF7/TDP1 cells assessed as combination index measured after 96 hrs in presence of TPT by MTT assay; format: functional
# [26] = target: T2, DNA topoisomerase 1 (Homo sapiens) (UniProt P11387); assay: Inhibition of recombinant TOP1 (unknown origin) at 1 uM using 3'-[32P]-labeled 117 bp DNA oligonucleotides as substrate incubated for 20 mins by PAGE analysis relative to CPT
# T2 sequence (whole entry): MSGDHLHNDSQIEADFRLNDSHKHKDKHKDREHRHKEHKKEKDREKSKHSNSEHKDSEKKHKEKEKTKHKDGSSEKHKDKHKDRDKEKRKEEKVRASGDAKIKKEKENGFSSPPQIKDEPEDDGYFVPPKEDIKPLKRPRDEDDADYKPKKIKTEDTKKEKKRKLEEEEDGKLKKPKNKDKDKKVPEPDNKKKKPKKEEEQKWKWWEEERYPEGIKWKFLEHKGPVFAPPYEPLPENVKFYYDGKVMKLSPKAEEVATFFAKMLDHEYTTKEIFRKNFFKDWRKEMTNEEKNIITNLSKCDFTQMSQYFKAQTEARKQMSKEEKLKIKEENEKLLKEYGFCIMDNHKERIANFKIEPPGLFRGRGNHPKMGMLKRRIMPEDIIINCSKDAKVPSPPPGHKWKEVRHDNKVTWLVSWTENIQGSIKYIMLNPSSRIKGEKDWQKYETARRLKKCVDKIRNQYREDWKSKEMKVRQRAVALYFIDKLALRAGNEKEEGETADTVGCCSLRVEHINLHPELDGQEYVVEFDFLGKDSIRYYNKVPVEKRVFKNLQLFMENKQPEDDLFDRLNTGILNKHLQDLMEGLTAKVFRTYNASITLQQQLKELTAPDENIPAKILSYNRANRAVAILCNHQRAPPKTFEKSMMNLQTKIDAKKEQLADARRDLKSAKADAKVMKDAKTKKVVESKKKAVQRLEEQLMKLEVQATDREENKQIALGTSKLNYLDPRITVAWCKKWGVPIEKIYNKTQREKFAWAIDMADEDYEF
# Outline: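 3'-[32P]-labeled 117 bp oligonucleotide (~2 nM) with recombinant TOP1 and compound, 25 °C, 20 min. Buffer: 10 mM Tris-HCl pH 7.5, 50 mM KCl, 5 mM MgCl2, 0.1 mM EDTA, BSA. Stopped with 0.5% SDS and run on 20% denaturing PAGE with phosphorimaging.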
# [27] = target: T1, Tyrosyl-DNA phosphodiesterase 1; assay: Induction of TDP1-DNA complex formation in human MCF7 cells at 100 uM by ICE assay; format: cell-based; outline: as §2
# [28] = tested on: MCF7/TDP1; assay: Induction of DNA damage in human MCF7/TDP1 cells assessed as decrease in gammaH2AX foci at 2 uM measured after 6 hrs by DAPI staining based immunofluorescence assay; set-up: scale not given: the % may be the effect or the level left
# [29] = tested on: MCF7; assay: Synergistic cytotoxicity against human MCF7/TDP1 cells at 100 nM after 96 hrs in presence of 12-(2-(Dimethylamino)ethyl)-1,2-dihydroxy-[1,3]dioxolo[4',5':4,5]benzo[1,2-c]phenanthridine-13(12H)-one by MTT assay; format: functional
# [30] = tested on: MCF7; assay: Synergistic cytotoxicity against human MCF7/TDP1 cells at 100 nM after 96 hrs by MTT assay; format: functional
# [31] = tested on: MCF7; assay: Synergistic cytotoxicity against human MCF7 cells at 50 nM after 96 hrs in presence of 12-(2-(Dimethylamino)ethyl)-1,2-dihydroxy-[1,3]dioxolo[4',5':4,5]benzo[1,2-c]phenanthridine-13(12H)-one by MTT assay; format: functional
# [32] = tested on: MCF7; assay: Synergistic cytotoxicity against human MCF7 cells at 50 nM after 96 hrs by MTT assay; format: functional
# [33] = tested on: MCF7; assay: Induction of DNA damage in human MCF7/TDP1 cells assessed as increase in gammaH2AX foci measured after 6 hrs by DAPI staining based immunofluorescence assay; format: functional; outline: as §1
smiles,measurement,setting,value
CN(C)CCn1c(=O)c2c(O)c(O)ccc2c2ccc3cc4c(cc3c21)OCO4,Activity,[1],18%
same,Activity,[2],Active
same,Activity,[3],Active
same,Activity,[4],Active
same,Activity,[5],inactive
same,GI50,[6],800 nM
same,GI50,[7],3980 nM
same,Activity,[8],22%
same,Activity,[9],14%
same,Activity,[10],18%
same,Activity,[11],14%
same,Activity,[12],0.16%
same,Activity,[13],0.73%
same,viability at 1 µM,[14],70.1%
same,Activity,[15],28.99%
same,Activity,[16],14.71%
same,Activity,[17],24.3%
same,viability at 2 µM,[18],39.7%
same,Activity,[19],21.31%
same,Activity,[20],9.31%
same,Activity,[21],48.46%
same,viability at 4 µM,[22],15.7%
same,Activity,[23],26.53%
same,CI,[24],<0.3
same,CI,[25],<0.3
same,inhibition,[26],75%
same,Activity,[27],Active
same,Activity,[28],28%
CC[C@@]1(O)C(=O)OCc2c1cc1n(c2=O)Cc2cc3c(CN(C)C)c(O)ccc3nc2-1 [TOPOTECAN],Activity,[29],86%
same,Activity,[30],19%
same,Activity,[31],87%
same,Activity,[32],23%
same,Activity,[5],inactive
same,GI50,[7],2590 nM
same,Activity,[33],34%
same,Activity,[8],34%
